17 molecules from ChEMBL document CHEMBL1135539, “Synthesis of ketone analogues of prolyl and pipecolyl ester FKBP12 ligands” (J Med Chem, 2002) can be followed below.

pKi: −log10 of the molar value.

As usually defined, the pKi is the Ki on a negative log10 scale, so that one unit is a factor of ten.

In assay [1] the test system is Mus musculus. Description: Post-MPTP % recovery of striatal dopaminergic innervation relative to MPTP-treated mice after peroral administration at dose of 10 mg/kg. In kind it is functional, organism-based. Set-up: dose 10 mg/kg. An outline of the steps:
(§1)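 Mice lesioned with the dopaminergic neurotoxin MPTP, following an earlier-described protocol. The endpoint is striatal dopaminergic innervation. Drug is given either concurrently with MPTP or after the lesion. Values are expressed as % recovery relative to MPTP-lesioned animals that received no test drug.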

Assay [2] deals with Peptidyl-prolyl cis-trans isomerase FKBP1A (Rattus norvegicus, UniProt Q62658). Put plainly: In vitro inhibition of rotamase activity of FK506 binding protein 12.
Sequence of Peptidyl-prolyl cis-trans isomerase FKBP1A (Q62658 whole entry): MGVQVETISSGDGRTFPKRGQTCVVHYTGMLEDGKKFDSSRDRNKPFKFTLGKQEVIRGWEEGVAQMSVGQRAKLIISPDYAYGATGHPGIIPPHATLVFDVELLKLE
The test system of assay [3] is Mus musculus. Description: Concurrent % recovery of striatal dopaminergic innervation relative to MPTP-treated mice after subcutaneous administration at dose of 4 mg/kg. Type of assay: functional, organism-based. Set-up: dose 4 mg/kg. An outline of the steps:
as §1

Consider `O=C(C(=O)N1CCC[C@H]1C(=O)CCCCc1ccccc1)C1CCCCC1`, for which the Recovery worked out at 62.2% in assay [1] and 37.6% in assay [3]. In addition, the pKi in assay [2] was 6.51.

`CCC(C)(C)C(=O)C(=O)N1CCCC[C@H]1C(=O)CCCCc1ccccc1` showed a pKi in assay [2] of 6.10.

Regarding `CCC(C)(C)C(=O)C(=O)N1CCC[C@H]1C(=O)CCCCc1c(F)c(F)c(C(F)(F)F)c(F)c1F`, the Recovery came to 27% in assay [1] and 7% in assay [3]. The molecule further had a pKi in assay [2] of 6.89.

On to `CCC(C)(C)C(=O)C(=O)N1CCC[C@H]1C(=O)CCCCCc1ccccc1`, for which the Recovery was determined as 48% in assay [1] and 46% in assay [3]. The molecule further gave a pKi in assay [2] of 5.42.

Regarding `O=C(C(=O)N1CCC[C@H]1C(=O)CCCCc1ccccc1)c1ccccc1`, in assay [2], the pKi was 5.00.

Turning to `CC(C)(C)C(=O)C(=O)N1CCCC[C@H]1C(=O)CCCCCc1ccccc1`, the Recovery turned out to be 36% in assay [1] and 50% in assay [3]. The pKi in assay [2] was 6.54.

In the case of `CCC(C)(C)C(=O)C(=O)N1CCC[C@H]1C(=O)CCCCc1cccnc1`, the Recovery in assay [1] came to 34%; in assay [3] it was 38%.

For the molecule `CCC(C)(C)C(=O)C(=O)N1CCC[C@H]1C(=O)OCCCc1cccnc1` [GPI-1046], the Recovery in assay [1] was 35%; in assay [3], 39%. Moreover, the pKi in assay [2] is 8.12.

`CCC(C)(C)C(=O)C(=O)N1CCC[C@H]1C(=O)CCCCc1ccc(O)cc1`: the Recovery in assay [1] was determined as 33.5%. This molecule also showed a pKi in assay [2] of 6.62.

`CCC(C)(C)C(=O)C(=O)N1CCC[C@H]1C(=O)CCCCc1ccccc1` gave a pKi in assay [2] of 7.52. The same molecule came in with a Recovery in assay [3] of 22.5%.

For `CCCCC(=O)[C@@H]1CCCCN1C(=O)C(=O)C(C)(C)CC`, the pKi in assay [2] is 5.47.

In turn, `CCC(C)(C)C(=O)C(=O)N1CCCC[C@H]1C(=O)CCCCCc1cccnc1` showed a pKi in assay [2] of 6.05.

Regarding `CCCCC(=O)[C@@H]1CCCN1C(=O)C(=O)C(C)(C)CC`, the pKi in assay [2] was 5.70.

As for `CCC(C)(C)C(=O)C(=O)N1CCCC[C@H]1C(=O)CCCCCc1ccccc1`, the pKi in assay [2] is 5.52. The molecule further yielded a Recovery in assay [3] of 46.3%.

Molecule `CCC(C)(C)C(=O)C(=O)N1CCCC[C@H]1C(=O)CCCc1ccccc1` showed a pKi in assay [2] of 5.00.

Turning to `CC(C)(C)C(=O)C(=O)N1CCC[C@H]1C(=O)CCCc1ccccc1`, the Recovery in assay [1] was determined as 35%; in assay [3], 34%. The molecule also showed a pKi in assay [2] of 6.74.

For the molecule `CCC(C)(C)C(=O)C(=O)N1CCC[C@H]1C(=O)CCCC(c1ccc(F)cc1)c1ccc(F)cc1`, the Recovery turned out to be 54% in assay [1] and 41% in assay [3]. Further, the pKi in assay [2] was 6.34.
